Experimental data taken from ChEMBL document CHEMBL4024754, “Development of Potent, Protease-Resistant Agonists of the Parathyroid Hormone Receptor with Broad β Residue Distribution” (J Med Chem, 2017).
Activity calls are given as the source filed them. No cut-off for these calls is given here.

Columns and labels:
[1] = biological target: T1, Parathyroid hormone/parathyroid hormone-related peptide receptor (Homo sapiens) (UniProt Q03431); experiment: Agonist activity at extracellular domain truncate human PTH1 receptor expressed in GD5 cells assessed as induction of cAMP after 12 to 20 mins by luciferase reporter gene assay; format: functional, cell-based
T1 sequence (whole entry): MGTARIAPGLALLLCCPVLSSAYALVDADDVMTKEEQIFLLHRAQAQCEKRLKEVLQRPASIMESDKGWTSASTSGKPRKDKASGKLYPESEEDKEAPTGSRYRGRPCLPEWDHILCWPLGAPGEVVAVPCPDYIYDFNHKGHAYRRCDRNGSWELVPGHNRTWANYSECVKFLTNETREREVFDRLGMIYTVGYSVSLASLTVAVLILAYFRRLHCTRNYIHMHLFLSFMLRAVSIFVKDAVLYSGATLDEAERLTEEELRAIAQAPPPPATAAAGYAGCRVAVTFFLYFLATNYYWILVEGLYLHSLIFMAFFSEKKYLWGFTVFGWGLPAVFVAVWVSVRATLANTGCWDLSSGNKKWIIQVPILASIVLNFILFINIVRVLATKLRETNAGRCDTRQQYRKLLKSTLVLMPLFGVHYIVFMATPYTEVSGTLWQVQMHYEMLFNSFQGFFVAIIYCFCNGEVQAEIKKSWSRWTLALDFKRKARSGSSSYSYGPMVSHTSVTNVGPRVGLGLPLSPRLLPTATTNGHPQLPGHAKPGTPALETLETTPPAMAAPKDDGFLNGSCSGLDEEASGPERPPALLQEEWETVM
Summary of the method: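 HEK293-derived lines stably expressing Glosensor cAMP reporter plus full-length human PTHR1 (GP2.3) or ECD-truncated PTHR1 (GD5). Confluent monolayers preincubated at room temperature in CO2-independent medium with 0.5 mM D-luciferin until baseline stable (30 min), then varied agonist concentrations added. Maximal luminescence (12−20 min) used for sigmoidal variable-slope fits.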

[2] = biological target: T1, Parathyroid hormone/parathyroid hormone-related peptide receptor (Homo sapiens); experiment: Agonist activity at human PTH1 receptor expressed in human GP2.3 cells assessed as induction of cAMP after 12 to 20 mins by luciferase reporter gene assay relative to PTH(1 to 34 residues)-NH2; format: functional, cell-based

| Activity [1] | fold change (FC) [2] | Structure (SMILES) |
| --- | --- | --- |
| Active | 28 | CC[C@H](C)[C@@H](CC(=O)N[C@@H](CCC(N)=O)C(=O)N[C@@H](CC(C)C)C(=O)N[C@@H](CCSC)C(=O)N[C@@H](Cc1cnc[nH]1)C(=O)N[C@@H](CC(N)=O)C(=O)N[C@@H](CC(C)C)C(=O)NCC(=O)N[C@@H](CCCCN)C(=O)N[C@@H](Cc1cnc[nH]1)C(=O)N[C@@H](CC(C)C)C(=O)N[C@@H](CC(N)=O)C(=O)N[C@@H](CO)C(=O)N[C@@H](CCSC)C(=O)N[C@@H](CCC(=O)O)C(=O)N[C@@H](CCCNC(=N)N)C(=O)N[C@H](C(=O)N[C@@H](CCC(=O)O)C(=O)N[C@@H](Cc1c[nH]c2ccccc12)C(=O)N[C@@H](CC(C)C)C(=O)N[C@@H](CCCNC(=N)N)C(=O)N[C@@H](CCCCN)C(=O)N[C@@H](CCCCN)C(=O)N[C@@H](CC(C)C)C(=O)N[C@@H](CCC(N)=O)C(=O)N[C@@H](CC(=O)O)C(=O)N[C@H](C(=O)N[C@@H](Cc1cnc[nH]1)C(=O)N[C@@H](CC(N)=O)C(=O)N[C@@H](Cc1ccccc1)C(N)=O)C(C)C)C(C)C)NC(=O)[C@H](CCC(=O)O)NC(=O)[C@H](CO)NC(=O)[C@@H](NC(=O)[C@@H](N)CO)C(C)C |
| Active | 55 | CC[C@H](C)[C@H](NC(=O)[C@H](CCC(=O)O)NC(=O)C[C@H](CO)NC(=O)[C@@H](NC(=O)[C@@H](N)CO)C(C)C)C(=O)N[C@@H](CCC(N)=O)C(=O)N[C@@H](CC(C)C)C(=O)N[C@@H](CCSC)C(=O)N[C@@H](Cc1cnc[nH]1)C(=O)N[C@@H](CC(N)=O)C(=O)N[C@@H](CC(C)C)C(=O)NCC(=O)N[C@@H](CCCCN)C(=O)N[C@@H](Cc1cnc[nH]1)C(=O)N[C@@H](CC(C)C)C(=O)N[C@@H](CC(N)=O)C(=O)N[C@@H](CO)C(=O)N[C@@H](CCSC)C(=O)N[C@@H](CCC(=O)O)C(=O)N[C@@H](CCCNC(=N)N)C(=O)N[C@H](C(=O)N[C@@H](CCC(=O)O)C(=O)N[C@@H](Cc1c[nH]c2ccccc12)C(=O)N[C@@H](CC(C)C)C(=O)N[C@@H](CCCNC(=N)N)C(=O)N[C@@H](CCCCN)C(=O)N[C@@H](CCCCN)C(=O)N[C@@H](CC(C)C)C(=O)N[C@@H](CCC(N)=O)C(=O)N[C@@H](CC(=O)O)C(=O)N[C@H](C(=O)N[C@@H](Cc1cnc[nH]1)C(=O)N[C@@H](CC(N)=O)C(=O)N[C@@H](Cc1ccccc1)C(N)=O)C(C)C)C(C)C |
| Active | 108 | CC[C@H](C)[C@H](NC(=O)C[C@@H](CCC(=O)O)NC(=O)[C@H](CO)NC(=O)[C@@H](NC(=O)[C@@H](N)CO)C(C)C)C(=O)N[C@@H](CCC(N)=O)C(=O)N[C@@H](CC(C)C)C(=O)N[C@@H](CCSC)C(=O)N[C@@H](Cc1cnc[nH]1)C(=O)N[C@@H](CC(N)=O)C(=O)N[C@@H](CC(C)C)C(=O)NCC(=O)N[C@@H](CCCCN)C(=O)N[C@@H](Cc1cnc[nH]1)C(=O)N[C@@H](CC(C)C)C(=O)N[C@@H](CC(N)=O)C(=O)N[C@@H](CO)C(=O)N[C@@H](CCSC)C(=O)N[C@@H](CCC(=O)O)C(=O)N[C@@H](CCCNC(=N)N)C(=O)N[C@H](C(=O)N[C@@H](CCC(=O)O)C(=O)N[C@@H](Cc1c[nH]c2ccccc12)C(=O)N[C@@H](CC(C)C)C(=O)N[C@@H](CCCNC(=N)N)C(=O)N[C@@H](CCCCN)C(=O)N[C@@H](CCCCN)C(=O)N[C@@H](CC(C)C)C(=O)N[C@@H](CCC(N)=O)C(=O)N[C@@H](CC(=O)O)C(=O)N[C@H](C(=O)N[C@@H](Cc1cnc[nH]1)C(=O)N[C@@H](CC(N)=O)C(=O)N[C@@H](Cc1ccccc1)C(N)=O)C(C)C)C(C)C |
| Active | 0.7 | CC[C@H](C)[C@H](NC(=O)[C@H](CCC(=O)O)NC(=O)[C@H](CO)NC(=O)[C@@H](NC(=O)C[C@@H](N)CO)C(C)C)C(=O)N[C@@H](CCC(N)=O)C(=O)N[C@@H](CC(C)C)C(=O)N[C@@H](CCSC)C(=O)N[C@@H](Cc1cnc[nH]1)C(=O)N[C@@H](CC(N)=O)C(=O)N[C@@H](CC(C)C)C(=O)NCC(=O)N[C@@H](CCCCN)C(=O)N[C@@H](Cc1cnc[nH]1)C(=O)N[C@@H](CC(C)C)C(=O)N[C@@H](CC(N)=O)C(=O)N[C@@H](CO)C(=O)N[C@@H](CCSC)C(=O)N[C@@H](CCC(=O)O)C(=O)N[C@@H](CCCNC(=N)N)C(=O)N[C@H](C(=O)N[C@@H](CCC(=O)O)C(=O)N[C@@H](Cc1c[nH]c2ccccc12)C(=O)N[C@@H](CC(C)C)C(=O)N[C@@H](CCCNC(=N)N)C(=O)N[C@@H](CCCCN)C(=O)N[C@@H](CCCCN)C(=O)N[C@@H](CC(C)C)C(=O)N[C@@H](CCC(N)=O)C(=O)N[C@@H](CC(=O)O)C(=O)N[C@H](C(=O)N[C@@H](Cc1cnc[nH]1)C(=O)N[C@@H](CC(N)=O)C(=O)N[C@@H](Cc1ccccc1)C(N)=O)C(C)C)C(C)C |
| Active | 205 | CC[C@H](C)[C@H](NC(=O)[C@H](CCC(=O)O)NC(=O)[C@H](CO)NC(=O)[C@@H](NC(=O)[C@@H](N)CO)C(C)C)C(=O)N[C@@H](CCC(N)=O)C(=O)N[C@@H](CC(C)C)C(=O)N[C@@H](CCSC)CC(=O)N[C@@H](Cc1cnc[nH]1)C(=O)N[C@@H](CC(N)=O)C(=O)N[C@@H](CC(C)C)C(=O)NCC(=O)N[C@@H](CCCCN)C(=O)N[C@@H](Cc1cnc[nH]1)C(=O)N[C@@H](CC(C)C)C(=O)N[C@@H](CC(N)=O)C(=O)N[C@@H](CO)C(=O)N[C@@H](CCSC)C(=O)N[C@@H](CCC(=O)O)C(=O)N[C@@H](CCCNC(=N)N)C(=O)N[C@H](C(=O)N[C@@H](CCC(=O)O)C(=O)N[C@@H](Cc1c[nH]c2ccccc12)C(=O)N[C@@H](CC(C)C)C(=O)N[C@@H](CCCNC(=N)N)C(=O)N[C@@H](CCCCN)C(=O)N[C@@H](CCCCN)C(=O)N[C@@H](CC(C)C)C(=O)N[C@@H](CCC(N)=O)C(=O)N[C@@H](CC(=O)O)C(=O)N[C@H](C(=O)N[C@@H](Cc1cnc[nH]1)C(=O)N[C@@H](CC(N)=O)C(=O)N[C@@H](Cc1ccccc1)C(N)=O)C(C)C)C(C)C |
| Active | 12 | CC[C@H](C)[C@H](NC(=O)[C@H](CCC(=O)O)NC(=O)[C@H](CO)NC(=O)[C@@H](NC(=O)[C@@H](N)CO)C(C)C)C(=O)N[C@@H](CCC(N)=O)C(=O)N[C@H](CC(=O)N[C@@H](CCSC)C(=O)N[C@@H](Cc1cnc[nH]1)C(=O)N[C@@H](CC(N)=O)C(=O)N[C@@H](CC(C)C)C(=O)NCC(=O)N[C@@H](CCCCN)C(=O)N[C@@H](Cc1cnc[nH]1)C(=O)N[C@@H](CC(C)C)C(=O)N[C@@H](CC(N)=O)C(=O)N[C@@H](CO)C(=O)N[C@@H](CCSC)C(=O)N[C@@H](CCC(=O)O)C(=O)N[C@@H](CCCNC(=N)N)C(=O)N[C@H](C(=O)N[C@@H](CCC(=O)O)C(=O)N[C@@H](Cc1c[nH]c2ccccc12)C(=O)N[C@@H](CC(C)C)C(=O)N[C@@H](CCCNC(=N)N)C(=O)N[C@@H](CCCCN)C(=O)N[C@@H](CCCCN)C(=O)N[C@@H](CC(C)C)C(=O)N[C@@H](CCC(N)=O)C(=O)N[C@@H](CC(=O)O)C(=O)N[C@H](C(=O)N[C@@H](Cc1cnc[nH]1)C(=O)N[C@@H](CC(N)=O)C(=O)N[C@@H](Cc1ccccc1)C(N)=O)C(C)C)C(C)C)CC(C)C |
